Activity calls are given as the source filed them. No cut-off for these calls is given here.
Tests used:
BXPC-3 = test: Cytotoxicity against human BXPC-3 cells assessed as inhibition of cell growth incubated for 5 days by MTS assay; details: BXPC-3, 120 h
[1] = target: Procathepsin L (Homo sapiens) (UniProt P07711); test: Inhibition of human cathepsin L using Z-phe-Arg-AMC as substrate at 20 uM by FRET-based enzymatic cleavage assay relative to control
CAPAN-1 = test: Cytotoxicity against human CAPAN-1 cells assessed as inhibition of cell growth incubated for 5 days by MTS assay; details: CAPAN-1, 120 h
Human coronavirus OC43 = test: Antiviral activity against HCoV-OC43 infected in human HCT-8 cells preincubated with cell for 1 hrs followed by viral infection and measured after 72 hrs by focus forming reduction assay; format: functional, organism-based; details: Betacoronavirus 1, HCT-8
[2] = tested on: Severe acute respiratory syndrome coronavirus 2; test: Inhibition of recombinant SARS-CoV-2 main protease using Dabcyl-KTSAVLQSGFRKME-Edans as substrate assessed as reduction in proteolytic activity at 20 uM preincubated for 10 mins followed by substrate addition and measured after 10 mins by FRET-based enzymatic cleavage assay relative to control; details: time 20.0 min
Outline: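 Recombinant SARS-CoV-2 Mpro at 50 nM final, with 25 µM final substrate and 20 µM final compound, in 20 mM Tris pH 7.5, 0.1 mM EDTA, 1 mM DTT, 200 mM NaCl. Substrate cleavage was followed at 25 °C as rising Edans fluorescence (ex 335/em 493 nm) after release of the Dabcyl quencher.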

[3] = Inhibition of recombinant SARS-CoV-2 main protease using Dabcyl-KTSAVLQSGFRKME-Edans as substrate assessed as reduction in proteolytic activity preincubated for 10 mins followed by substrate addition and measured after 10 mins by FRET-based enzymatic cleavage assay; design: species or system Severe acute respiratory syndrome coronavirus 2
[4] = Thiol reactivity of compound in phosphate buffer with N-acetyl cysteine at pH 7.4 assessed as micheal adduct formation measured after 24 hrs by 19F-NMR spectroscopic analysis; format: physicochemical; details: pH 7.4, 24 h
[5] = Thiol reactivity of compound in phosphate buffer with N-acetyl cysteine at pH 7.4 assessed as micheal adduct formation by measuring conversion rate measured after 1 hrs by HPLC-MS analysis; format: physicochemical; details: pH 7.4, 1 h
Outline: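 Compound with 1.1 equiv N-acetylcysteine in PBS pH 7.4 containing 10% ACN, stirred 1 h at 37 °C. The mixture was concentrated under reduced pressure, and consumption of starting material and adduct formation were followed by HPLC-MS.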

[6] = target: Cathepsin B (Homo sapiens) (UniProt P07858); test: Inhibition of human cathepsin B using Z-phe-Arg-AMC as substrate at 20 uM by FRET-based enzymatic cleavage assay relative to control
[7] = Thiol reactivity of compound in phosphate buffer with N-acetyl cysteine at pH 7.4 assessed as micheal adduct formation by measuring conversion rate measured after 24 hrs by HPLC-MS analysis; format: physicochemical; details: pH 7.4, 24 h

Sequence of Procathepsin L (Homo sapiens) (P07711 114-333 limits assumed): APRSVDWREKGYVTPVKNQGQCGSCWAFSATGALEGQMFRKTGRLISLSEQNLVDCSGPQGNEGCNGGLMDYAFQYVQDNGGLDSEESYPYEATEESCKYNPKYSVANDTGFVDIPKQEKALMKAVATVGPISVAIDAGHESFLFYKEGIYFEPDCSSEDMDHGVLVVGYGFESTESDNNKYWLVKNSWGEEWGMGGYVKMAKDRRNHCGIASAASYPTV

| SMILES | IC50 (BXPC-3) | inhibition [1] | IC50 (CAPAN-1) | inhibition [2] | other results |
| --- | --- | --- | --- | --- | --- |
| CCOC(=O)/C(F)=C/c1ccc(NC(=O)[C@H](Cc2ccccc2)NC(=O)c2cc3ccccc3[nH]2)cc1 | 14.1 µM | inactive | 28.3 µM | – | – |
| CCOC(=O)/C=C/c1ccc(NC(=O)[C@H](Cc2ccccc2)NC(=O)OCc2c[nH]c3ccccc23)cc1 | – | – | – | 60% | EC50 (Human coronavirus OC43): 9.14 µM; IC50 [3]: 12.4 µM |
| CCOC(=O)/C(F)=C/c1ccc(N)cc1 | – | – | – | – | Activity [4]: Active |
| CCOC(=O)/C(F)=C/c1ccc(NC(=O)[C@H](Cc2ccccc2)NC(=O)OCc2c[nH]c3ccccc23)cc1 | 5.79 µM | 29% | 20.8 µM | – | Activity [5]: ~ 80%; inhibition [6]: 20% |
| CCOC(=O)/C(F)=C/c1ccc(NC(=O)[C@H](Cc2ccccc2)NC(=O)OCc2ccccc2)cc1 | 25.9 µM | inactive | 40.6 µM | – | – |
| CCOC(=O)/C=C/c1ccc(NC(=O)[C@H](Cc2ccccc2)NC(=O)OCc2ccccc2)cc1 | – | – | – | 40% | Activity [7]: 70% |

From ChEMBL document CHEMBL6087409, “Synthesis of α-fluorocinnamate derivatives as novel cathepsin S inhibitors with in vitro antiproliferative activity against pancreatic cancer cells” (Bioorg Med Chem, 2024)
